Holding throughout (type): functional
Assay [1] concerns Escherichia coli. Briefly: Antibacterial activity against Escherichia coli ATCC 23556 by broth dilution method. The method, boiled down: (§1)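 MIC by twofold serial broth dilution. Compounds were dissolved in DMSO at 1.6 mg/mL as stock. Dilutions in Mueller–Hinton broth and Sabouraud dextrose broth ran from 800 down to 0.78. Inoculated broth containing DMSO alone at the same dilutions served as control. Gentamycin and griseofulvin were the reference drugs.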

For assay [2], the system named is Escherichia coli. Briefly: Antibacterial activity against Escherichia coli ATCC 23556 at 5 mg/mL by diffusion agar method. The conditions noted are these: read-out: IZ. The method, boiled down: (§2)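 Agar diffusion. Compounds and standard drugs were dissolved in DMSO at 5 mg/mL and diluted to 5, 2.5 and 1 mg/mL. Hundred microlitres of each concentration was applied. Inhibition was scored against the control: 0.1–0.5 cm beyond control = +, 0.6–1.0 cm = ++, 1.0–1.5 cm = +++, 0 = not detected.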

The subject of assay [3] is Penicillium italicum. Briefly: Antifungal activity against Penicillium italicum ATCC 48114 at 5 mg/mL by diffusion agar method. Conditions: read-out: IZ. The method, boiled down: as §2
Assay [4] deals with Staphylococcus aureus. Briefly: Antibacterial activity against Staphylococcus aureus ATCC 25923 by broth dilution method. The method, boiled down: as §1
Assay [5] deals with Penicillium italicum. Briefly: Antifungal activity against Penicillium italicum ATCC 48114 by broth dilution method. The method, boiled down:
as §1
For orientation: In broth dilution the organism is exposed to a series of concentrations in liquid medium.

Assay [6] concerns Staphylococcus aureus. Briefly: Antibacterial activity against Staphylococcus aureus ATCC 25923 at 5 mg/mL by diffusion agar method. The conditions noted are these: read-out: IZ. The method, boiled down: as §2
Assay [7] has as its system Pseudomonas aeruginosa. Briefly: Antibacterial activity against Pseudomonas aeruginosa ATCC 10145 by broth dilution method. The method, boiled down: (§3)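 MIC by twofold serial broth dilution. Compounds were dissolved in DMSO as a 1.6 mg/mL stock and diluted in Mueller-Hinton broth or Sabouraud dextrose broth to 800, 400, 200, 100, 50, 25, 12.5, 6.25, 3.12, 1.56 and 0.78. A control of inoculated broth with DMSO alone at the same dilutions was included. Gentamycin and griseofulvin served as reference drugs.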

For assay [8], the system named is Bacillus subtilis. Briefly: Antibacterial activity against Bacillus subtilis ATCC 6633 by broth dilution method. The method, boiled down:
as §3

Assay [9] deals with Syncephalastrum racemosum. Briefly: Antifungal activity against Syncephalastrum racemosum ATCC 18192 at 5 mg/mL by diffusion agar method. The conditions noted are these: read-out: IZ. The method, boiled down:
as §2

For assay [10], the system named is Pseudomonas aeruginosa. Briefly: Antibacterial activity against Pseudomonas aeruginosa ATCC 10145 at 2.5 mg/mL by diffusion agar method. The conditions noted are these: read-out: IZ. The method, boiled down: as §2
Assay [11] deals with Staphylococcus aureus. Briefly: Antibacterial activity against Staphylococcus aureus ATCC 25923 at 1 mg/mL by diffusion agar method. Conditions: read-out: IZ. The method, boiled down:
as §2

The test system of assay [12] is Aspergillus fumigatus. Briefly: Antifungal activity against Aspergillus fumigatus ATCC 96918 at 5 mg/mL by diffusion agar method. Conditions: read-out: IZ. The method, boiled down: as §2
Assay [13] has as its system Bacillus subtilis. Briefly: Antibacterial activity against Bacillus subtilis ATCC 6633 at 2.5 mg/mL by diffusion agar method. The conditions noted are these: read-out: IZ. The method, boiled down: as §2
Assay [14] has as its system Bacillus subtilis. Briefly: Antibacterial activity against Bacillus subtilis ATCC 6633 at 5 mg/mL by diffusion agar method. Conditions: read-out: IZ. The method, boiled down: as §2
The subject of assay [15] is Penicillium italicum. Briefly: Antifungal activity against Penicillium italicum ATCC 48114 at 2.5 mg/mL by diffusion agar method. Conditions: read-out: IZ. The method, boiled down: as §2
Assay [16] has as its system Pseudomonas aeruginosa. Briefly: Antibacterial activity against Pseudomonas aeruginosa ATCC 10145 at 1 mg/mL by diffusion agar method. Conditions: read-out: IZ. The method, boiled down:
as §2

Assay [17] deals with Aspergillus fumigatus. Briefly: Antifungal activity against Aspergillus fumigatus ATCC 96918 at 2.5 mg/mL by diffusion agar method. Conditions: read-out: IZ. The method, boiled down: as §2
For assay [18], the system named is Syncephalastrum racemosum. Briefly: Antifungal activity against Syncephalastrum racemosum ATCC 18192 at 2.5 mg/mL by diffusion agar method. Conditions: read-out: IZ. The method, boiled down:
as §2

Assay [19] relates to Bacillus subtilis. Briefly: Antibacterial activity against Bacillus subtilis ATCC 6633 at 1 mg/mL by diffusion agar method. Conditions: read-out: IZ. The method, boiled down:
as §2

In assay [20] the test system is Aspergillus fumigatus. Briefly: Antifungal activity against Aspergillus fumigatus ATCC 96918 at 1 mg/mL by diffusion agar method. The conditions noted are these: read-out: IZ. The method, boiled down: as §2
The test system of assay [21] is Staphylococcus aureus. Briefly: Antibacterial activity against Staphylococcus aureus ATCC 25923 at 2.5 mg/mL by diffusion agar method. Conditions: read-out: IZ. The method, boiled down:
as §2

The subject of assay [22] is Syncephalastrum racemosum. Briefly: Antifungal activity against Syncephalastrum racemosum ATCC 18192 by broth dilution method. The method, boiled down:
as §1

Assay [23] concerns Escherichia coli. Briefly: Antibacterial activity against Escherichia coli ATCC 23556 at 2.5 mg/mL by diffusion agar method. The conditions noted are these: read-out: IZ. The method, boiled down: as §2
Assay [24] concerns Pseudomonas aeruginosa. Briefly: Antibacterial activity against Pseudomonas aeruginosa ATCC 10145 at 5 mg/mL by diffusion agar method. The conditions noted are these: read-out: IZ. The method, boiled down:
as §2

Assay [25] has as its system Aspergillus fumigatus. Briefly: Antifungal activity against Aspergillus fumigatus ATCC 96918 by broth dilution method. The method, boiled down:
as §1

Assay [26] concerns Candida albicans. Briefly: Antimicrobial activity against Candida albicans ATCC 14053 at 1 mg/mL by diffusion agar method. The conditions noted are these: read-out: IZ. The method, boiled down: as §2
Assay [27] has as its system Candida albicans. Briefly: Antimicrobial activity against Candida albicans ATCC 14053 at 5 mg/mL by diffusion agar method. The conditions noted are these: read-out: IZ. The method, boiled down: as §2
Assay [28] has as its system Candida albicans. Briefly: Antimicrobial activity against Candida albicans ATCC 14053 at 2.5 mg/mL by diffusion agar method. The conditions noted are these: read-out: IZ. The method, boiled down:
as §2

In assay [29] the test system is Escherichia coli. Briefly: Antibacterial activity against Escherichia coli ATCC 23556 at 1 mg/mL by diffusion agar method. The conditions noted are these: read-out: IZ. The method, boiled down: as §2
Assay [30] concerns Candida albicans. Briefly: Antimicrobial activity against Candida albicans ATCC 14053 by broth dilution method. The method, boiled down: as §1
Assay [31] has as its system Penicillium italicum. Briefly: Antifungal activity against Penicillium italicum ATCC 48114 at 1 mg/mL by diffusion agar method. Conditions: read-out: IZ. The method, boiled down:
as §2

The subject of assay [32] is Syncephalastrum racemosum. Briefly: Antifungal activity against Syncephalastrum racemosum ATCC 18192 at 1 mg/mL by diffusion agar method. The conditions noted are these: read-out: IZ. The method, boiled down: as §2

In brackets after ≈: the same amount, converted by molar mass. Bounds are passed on as bounds.

In general, MIC refers to the lowest concentration that inhibits growth of the organism. Low values mean greater potency, high ones weaker potency. `CC(=O)O[C@@H]1[C@@H](OC(C)=O)[C@H](n2nc3sc(-c4ccc(Cl)cc4)nn3c2=S)OC[C@@H]1OC(C)=O`: the MIC in assay [1], in [4] and in [5] was greater than 1600 mg/L each time. Further, the zone of inhibition at 5000 µg/mL in assay [2], in [3] and in [6] was 1 mm each time.

Regarding GENTAMICIN, the minimum inhibitory concentration (MIC) came to 12.5 mg/L in assay [1], 3.12 mg/L in assay [4], 12.5 mg/L in assay [7] and 1.56 mg/L in assay [8].

In the case of `CC(=O)O[C@@H]1[C@@H](OC(C)=O)[C@H](Sc2nnc3sc(-c4ccc(Cl)cc4)nn23)OC[C@@H]1OC(C)=O`, the zone of inhibition at 5000 µg/mL in [9], in assay [2], in assay [12], in [3], in assay [14] and in [6] was 1 mm in each case. Moreover, the zone of inhibition at 5000 µg/mL in assay [24] was 1 mm. The zone of inhibition at 2500 µg/mL in assay [10], in [13], in [15], in [17], in assay [18] and in assay [21] was 1 mm each time. Also, the zone of inhibition at 2500 µg/mL in assay [23] came to 1 mm. Besides, the zone of inhibition at 1000 µg/mL in assay [11], in assay [16], in assay [19] and in assay [20] was 1 mm in each case. In addition, the MIC in [1] amounted to 1600 mg/L (≈ 3040 µM); in assay [4] it was 25 mg/L (≈ 47.4 µM); in assay [7], 12.5 mg/L (≈ 23.7 µM); in assay [5] it was 1600 mg/L (≈ 3040 µM); in assay [22], 1600 mg/L (≈ 3040 µM); in [8], 25 mg/L (≈ 47.4 µM). The same molecule displayed an MIC in [25] of 25 mg/L (≈ 47.4 µM).

As to `O=C(N[C@H](CO)[C@H](O)c1ccc([N+](=O)[O-])cc1)C(Cl)Cl` [CHLORAMPHENICOL], the zone of inhibition at 1000 µg/mL in [26], in [11], in [16], in assay [19] and in assay [29] was 6 mm in each case. Moreover, the zone of inhibition at 2500 µg/mL in assay [10] worked out at 10 mm; in [13], 10 mm; in assay [28], 6 mm; in assay [21], 6 mm; in assay [23] it was 6 mm. The zone of inhibition at 5000 µg/mL in assay [27] was determined as 6 mm; in assay [2] it was 6 mm; in assay [14], 10 mm; in assay [6], 6 mm; in [24] it was 10 mm.

For the molecule `COC1=CC(=O)C[C@@H](C)[C@]12Oc1c(Cl)c(OC)cc(OC)c1C2=O` [GRISEOFULVIN], the MIC in assay [30], in assay [5], in assay [22] and in assay [25] was 50 mg/L (≈ 142 µM) in each case.

As for `CN(C/C=C/C#CC(C)(C)C)Cc1cccc2ccccc12` [TERBINAFINE], the zone of inhibition at 5000 µg/mL in [9], in [12] and in [3] was 10 mm throughout. Besides, the zone of inhibition at 1000 µg/mL in [31] was determined as 6 mm; in [32], 10 mm; in assay [20], 6 mm. The zone of inhibition at 2500 µg/mL in assay [15], in assay [17] and in assay [18] was 10 mm throughout.

Source of the values: ChEMBL document CHEMBL1147959, “N- and S-alpha-l-arabinopyranosyl[1,2,4]triazolo[3,4-b][1,3,4]thiadiazoles. First synthesis and biological evaluation” (2007).
